# procasp7 counter – counter-screen: procaspase-7 (human) activation. activation, % at 8.5 µM. recombinant procaspase-7, Ac-DEVD-pNA absorbance 405 nm; D23A/D198A/D206A triple mutant, cannot self-cleave; scale: DMSO 0, 5 µM enzyme 100. actives 0.093% (n = 330,000). AID 463210. P55210;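 active = percent activation above the screen-wide mean plus 3 SD, cut at about 25% in these data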
# Target sequence (P55210 whole entry D23A/D198A/D206A): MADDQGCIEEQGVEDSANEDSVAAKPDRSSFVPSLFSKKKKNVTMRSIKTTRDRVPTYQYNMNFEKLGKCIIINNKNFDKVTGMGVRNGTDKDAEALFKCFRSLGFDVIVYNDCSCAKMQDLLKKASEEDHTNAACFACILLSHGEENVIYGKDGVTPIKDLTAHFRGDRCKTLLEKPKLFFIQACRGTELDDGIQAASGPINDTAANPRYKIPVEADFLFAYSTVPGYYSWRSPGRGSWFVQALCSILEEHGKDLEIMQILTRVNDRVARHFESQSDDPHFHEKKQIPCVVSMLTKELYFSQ
#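 Replicates: singlicate. Assay system: Procaspase-7 triple mutant (PC-7 D3A). Signal: 405 nm absorbance of p-nitroaniline. Times: 1 h preincubation, 2 h reaction. Buffer or medium: Zinc-free HEPES pH 7.4 with 300 mM NaCl, 0.01% Triton X-100. Also added: DEVD-pNA substrate. Benchmarks: DMSO wells as 0%, DMSO with 5 µM added PC-7 as 100%.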
# bovine MsrA act – activates bovine MsrA enzyme | actives 0.3% (n = 360,000) | purified bovine MsrA, absorbance read-out | activation, % at 10.6 µM; in the data active = activation above about 7.5%
# MsrA inhibitor – inhibitors of bovine MsrA. purified bovine MsrA, absorbance read-out. inhibition, % at 15.5 µM. actives 0.75% (n = 360,000). AID 651718
# proCasp3 act – procaspase-3 (human) activation; activation, % at 8.5 µM; P42574; recombinant procaspase-3 D3A, Ac-DEVD-pNA absorbance 405 nm; actives 0.11% (n = 330,000);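 active = activation above the mean of all tested compounds plus 3 SD, cut at about 21% in these data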
#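 Assay system – Procaspase-3 D3A mutant, all three cleavage aspartates alanine · Controls – DMSO-only low control, 5 µM PC-3 D3A high control · Schedule – 1 h compound preincubation, 2 h substrate hydrolysis at 25 °C · Signal – 405 nm absorbance of p-nitroaniline, reads at 0 and 120 min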
# MsrA conf – bovine MsrA inhibition, confirmed; shares compounds with MsrA inhibitor; purified bovine MsrA, absorbance read-out; inhibition, % at 15.5 µM; actives 41% (n = 2,300); AID 651822;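 note: coupled to thioredoxin reductase with NADPH and selenocystamine and DMSO as substrate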
# A number is an active result; - = inactive; . = not tested or not shown. Shown are actives, neighbours in structure and some others; about 1.2% of the full set was active somewhere. Cut-off read from the data, not from the text of the source, unless noted: active = inhibition above about 4.5%; inactive = the rest.
SMILES,procasp7 counter,bovine MsrA act,MsrA inhibitor,proCasp3 act,MsrA conf
CCOC(=O)c1c(C=O)c2ccccc2n1Cc1ccccc1,-,-,4.9,-,5.0
CCCCn1c(O)c(/C=N/N2CCCCC2c2cccnc2)c(=O)[nH]c1=S (stereo not drawn),-,-,-,-,.
CN(C)c1ccc(C(=O)c2ccc(N(C)C)cc2)cc1,-,-,5.0,-,-
CN(C)c1ccc(/C=C2\C(=O)NC(=O)N(Cc3ccc(F)cc3)C2=O)cc1,-,-,4.9,-,4.6
CCCC(=O)Nc1ccc(N2CCN(CC)CC2)c(Cl)c1,-,-,-,-,.
O=P(OCCCl)(OCCCl)OCCCl,.,.,-,.,.
COc1cc(N2CCOCC2)ccc1/C=C1\C(=O)NC(=O)N(Cc2ccc3c(c2)OCO3)C1=O,-,-,6.2,-,-
CCCC(=O)NC1=C(N2CC2)C(=O)C(NC(=O)CCC)=C(N2CC2)C1=O,.,-,4.7,.,-
CNC(=S)N1CCN(CCN=Cc2c(O)n(-c3ccc(C)cc3)c(=S)[nH]c2=O)CC1,-,-,4.7,-,-
Cc1cccc(-n2c(O)c(C=NCCN3CCNCC3)c(=O)[nH]c2=S)c1,-,-,-,-,.
COc1cc(N2CCOCC2)ccc1C=C1C(=O)NC(=O)NC1=O,-,-,-,-,.
COC1CC=C2CCN3CCC4=C(CC(=O)OC4)C23C1 (stereo not drawn),.,.,-,.,.
C/C(=N\NC(=O)c1ccccc1Cl)c1c(O)n(C2CCCCC2)c(=O)[nH]c1=O,-,-,-,-,.
COc1cc2c(cc1O)CC1c3c(cc(O)c(OC)c3-2)CCN1C (stereo not drawn),-,-,9.7,-,9.5
C/C(=N\NC(=O)c1ccccc1O)c1c(O)n(C2CCCCC2)c(=O)[nH]c1=O,-,-,5.0,-,6.7
O=C(NCCN1CCC2(CC1)C(=O)NCN2c1ccccc1)c1cccs1,.,.,-,.,.
CC(C)n1c(O)c(C=NCc2cccnc2)c(=O)[nH]c1=S,-,-,4.9,-,5.2
Fc1ccc2nc(-c3ccc(CN4CCC(n5nnc6ccccc65)CC4)cc3)c(-c3ccccc3)nc2c1,.,.,-,.,.
COc1cccc(-c2ccc3c(c2)C2c4cnnn4-c4ccccc4C(=O)N2CC3)c1 (stereo not drawn),.,.,-,.,.
O=C(NCCN1CCC2(CC1)C(=O)NCN2c1ccccc1)c1ccc(Cl)cc1,.,.,-,.,.
Cc1ccc(C)c(Cn2c(C(=O)O)c(C=O)c3ccccc32)c1,-,-,-,-,.
O=C(NCCN1CCC2(CC1)C(=O)NCN2c1ccccc1)c1ccc(F)cc1,.,.,-,.,.
c1ccc(-c2nc3ccccc3nc2-c2ccc(CN3CCC(n4nnc5ccccc54)CC3)cc2)cc1,.,.,-,.,.
CC(=O)c1ccc2c(c1)C1C(Cl)C(Sc3ccccc3[N+](=O)[O-])CC1C(c1ccccc1[N+](=O)[O-])N2 (stereo not drawn),-,-,5.5,-,-
Cn1c(O)c(C=Nc2ccccc2)c(=O)n(C)c1=O,-,-,5.1,-,4.8
SMILES,procasp7 counter,bovine MsrA act,MsrA inhibitor,proCasp3 act,MsrA conf
COc1cc(N2CCOCC2)ccc1/C=C1\C(=O)NC(=O)N(Cc2cccs2)C1=O,-,-,6.4,-,-
CN(C)c1ccc(/C=C2/C(=O)NC(=O)N(CCc3ccc(F)cc3)C2=O)cc1,-,-,-,-,.
COC(=O)C1CC(OC(C)=O)C(=O)[C@H]2C1(C)CC[C@H]1C(=O)OC(c3ccoc3)CC12C (stereo partly drawn),.,.,-,.,.
CC(C)OC(=O)C1C(c2ccc(I)cc2)CC2CCC1N2C (stereo not drawn),.,.,-,.,.
C=CCn1c(O)c(/C=N/N2CCCCC2c2cccnc2)c(=O)[nH]c1=S (stereo not drawn),-,-,5.8,-,-
O=C1NC(=O)C(=Cc2ccc(N3CCOCC3)cc2)C(=O)N1,-,-,6.0,-,-
CC(=O)c1ccc2c(c1)C1C(Cl)C(Sc3ccccc3[N+](=O)[O-])CC1C(c1ccccc1)N2 (stereo not drawn),-,-,-,-,.
O=C1c2cccc3cccc(c23)C(=O)N1/N=C/c1c(O)n(-c2ccccc2)c(=O)[nH]c1=O,-,-,5.1,-,-
Cc1cc(N(CCCl)CCCl)ccc1/C=N/NC(=O)c1ccco1,-,-,4.8,-,-

# Compound activity as filed in PubChem.
